The source of these data is ChEMBL document CHEMBL1681705, “Optimisation of ITK inhibitors through successive iterative design cycles” (Bioorg Med Chem Lett, 2011).

As usually defined, the inhibition is the drop in the measured response relative to a control, in per cent. A high value points to a strong effect.

Structures are written as SMILES.

The target of assay [1] is Glycogen synthase kinase-3 beta (Homo sapiens) (UniProt P49841). Description: Inhibition of GSK3-beta at 1 uM; values are per cent of control.
In assay [2] the target is Receptor-type tyrosine-protein kinase FLT3 (Homo sapiens) (UniProt P36888). Description: Inhibition of Flt3 at 1 uM; values are per cent of control.
In assay [3] the target is Proto-oncogene tyrosine-protein kinase Src (Homo sapiens) (UniProt P12931). Description: Inhibition of c-SRC at 1 uM; values are per cent of control.
The target in assay [4] is Epidermal growth factor receptor (Homo sapiens) (UniProt P00533). Briefly: Inhibition of EGFR at 1 uM; values are per cent of control.
Chain of Epidermal growth factor receptor (Homo sapiens) (P00533 whole entry): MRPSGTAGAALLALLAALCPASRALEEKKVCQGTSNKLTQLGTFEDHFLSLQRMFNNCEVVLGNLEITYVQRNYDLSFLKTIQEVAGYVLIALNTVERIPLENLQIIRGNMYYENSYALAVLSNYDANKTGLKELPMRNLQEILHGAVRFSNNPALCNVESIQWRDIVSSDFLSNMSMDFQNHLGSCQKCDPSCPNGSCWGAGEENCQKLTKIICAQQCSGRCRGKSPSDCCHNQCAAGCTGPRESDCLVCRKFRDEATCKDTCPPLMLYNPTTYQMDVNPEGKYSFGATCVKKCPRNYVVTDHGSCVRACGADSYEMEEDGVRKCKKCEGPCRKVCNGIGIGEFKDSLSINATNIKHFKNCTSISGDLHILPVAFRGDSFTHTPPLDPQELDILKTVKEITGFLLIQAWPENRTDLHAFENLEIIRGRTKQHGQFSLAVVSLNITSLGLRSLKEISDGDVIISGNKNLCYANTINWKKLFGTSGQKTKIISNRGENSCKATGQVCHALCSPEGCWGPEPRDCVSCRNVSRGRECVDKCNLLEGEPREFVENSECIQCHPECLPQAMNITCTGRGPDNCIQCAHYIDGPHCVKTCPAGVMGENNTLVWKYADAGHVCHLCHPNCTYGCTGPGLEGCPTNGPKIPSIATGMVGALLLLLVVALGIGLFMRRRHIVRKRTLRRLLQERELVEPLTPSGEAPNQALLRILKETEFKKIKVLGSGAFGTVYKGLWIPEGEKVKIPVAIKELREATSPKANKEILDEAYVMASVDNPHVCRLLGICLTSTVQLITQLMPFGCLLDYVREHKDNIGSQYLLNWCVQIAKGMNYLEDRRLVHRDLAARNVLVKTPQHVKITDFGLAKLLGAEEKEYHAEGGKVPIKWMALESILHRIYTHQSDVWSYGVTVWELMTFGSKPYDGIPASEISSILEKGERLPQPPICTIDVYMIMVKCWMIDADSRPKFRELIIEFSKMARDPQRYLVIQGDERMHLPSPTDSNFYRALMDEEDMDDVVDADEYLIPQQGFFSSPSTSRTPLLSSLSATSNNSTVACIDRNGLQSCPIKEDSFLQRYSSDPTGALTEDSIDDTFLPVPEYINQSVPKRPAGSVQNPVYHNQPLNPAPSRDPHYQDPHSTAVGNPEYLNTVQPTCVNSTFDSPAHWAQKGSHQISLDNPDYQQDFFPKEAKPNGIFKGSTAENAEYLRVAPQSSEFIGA
Assay [5] has as its target Tyrosine-protein kinase Fyn (Homo sapiens) (UniProt P06241). Description: Inhibition of Fyn at 1 uM. A digest of the protocol: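 Single-point profiling in a panel of 108 kinases. Each selected inhibitor was tested at two concentrations, 0.1 and 1.0 micromolar. Values are reported as inhibition at each concentration.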
The target of assay [6] is Cyclin-dependent kinase 5/CDK5 activator 1 (Homo sapiens) (UniProt Q00535+Q15078). Description: Inhibition of CDK5/p35 at 1 uM; values are per cent of control.
Assay [7] deals with Vascular endothelial growth factor receptor 2 (Homo sapiens) (UniProt P35968). Description: Inhibition of KDR at 0.1 uM; values are per cent of control.
The target of assay [8] is Tyrosine-protein kinase JAK2 (Homo sapiens) (UniProt O60674). Description: Inhibition of JAK2 at 0.1 uM; values are per cent of control.
Chain of Tyrosine-protein kinase JAK2 (Homo sapiens) (O60674 whole entry): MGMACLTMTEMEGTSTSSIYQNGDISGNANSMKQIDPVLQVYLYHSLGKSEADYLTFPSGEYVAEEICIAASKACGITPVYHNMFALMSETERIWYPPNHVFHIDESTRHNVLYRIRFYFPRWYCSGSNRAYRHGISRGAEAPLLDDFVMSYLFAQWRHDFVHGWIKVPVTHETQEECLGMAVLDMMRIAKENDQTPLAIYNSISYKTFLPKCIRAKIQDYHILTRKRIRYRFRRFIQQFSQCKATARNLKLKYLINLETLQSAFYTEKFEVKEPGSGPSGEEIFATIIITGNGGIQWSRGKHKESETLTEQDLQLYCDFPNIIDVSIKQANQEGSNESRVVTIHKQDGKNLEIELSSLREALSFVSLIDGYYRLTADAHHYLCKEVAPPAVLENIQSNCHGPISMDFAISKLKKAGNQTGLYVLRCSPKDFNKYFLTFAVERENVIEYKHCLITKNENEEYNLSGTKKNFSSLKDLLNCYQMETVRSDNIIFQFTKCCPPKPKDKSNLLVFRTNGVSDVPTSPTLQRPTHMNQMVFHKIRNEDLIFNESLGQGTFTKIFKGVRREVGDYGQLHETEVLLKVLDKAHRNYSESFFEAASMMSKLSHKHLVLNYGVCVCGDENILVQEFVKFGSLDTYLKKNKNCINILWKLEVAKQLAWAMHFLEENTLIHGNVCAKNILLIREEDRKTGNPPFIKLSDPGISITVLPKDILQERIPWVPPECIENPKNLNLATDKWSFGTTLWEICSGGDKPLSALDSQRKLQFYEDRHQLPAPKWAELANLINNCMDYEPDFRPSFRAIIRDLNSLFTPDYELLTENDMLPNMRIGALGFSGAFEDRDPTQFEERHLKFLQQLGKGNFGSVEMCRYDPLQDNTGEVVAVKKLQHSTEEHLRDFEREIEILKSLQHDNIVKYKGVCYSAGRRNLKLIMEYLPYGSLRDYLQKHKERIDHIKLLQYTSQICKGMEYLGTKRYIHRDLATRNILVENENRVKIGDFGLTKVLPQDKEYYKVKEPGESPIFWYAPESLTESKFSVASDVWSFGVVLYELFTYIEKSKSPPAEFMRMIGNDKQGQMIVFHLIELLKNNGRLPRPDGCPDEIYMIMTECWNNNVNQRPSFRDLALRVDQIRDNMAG
Assay [9] deals with Tyrosine-protein kinase Fgr (Homo sapiens) (UniProt P09769). Briefly: Inhibition of Fgr at 0.1 uM; values are per cent of control.
Chain of Tyrosine-protein kinase Fgr (Homo sapiens) (P09769 2-529 limits assumed): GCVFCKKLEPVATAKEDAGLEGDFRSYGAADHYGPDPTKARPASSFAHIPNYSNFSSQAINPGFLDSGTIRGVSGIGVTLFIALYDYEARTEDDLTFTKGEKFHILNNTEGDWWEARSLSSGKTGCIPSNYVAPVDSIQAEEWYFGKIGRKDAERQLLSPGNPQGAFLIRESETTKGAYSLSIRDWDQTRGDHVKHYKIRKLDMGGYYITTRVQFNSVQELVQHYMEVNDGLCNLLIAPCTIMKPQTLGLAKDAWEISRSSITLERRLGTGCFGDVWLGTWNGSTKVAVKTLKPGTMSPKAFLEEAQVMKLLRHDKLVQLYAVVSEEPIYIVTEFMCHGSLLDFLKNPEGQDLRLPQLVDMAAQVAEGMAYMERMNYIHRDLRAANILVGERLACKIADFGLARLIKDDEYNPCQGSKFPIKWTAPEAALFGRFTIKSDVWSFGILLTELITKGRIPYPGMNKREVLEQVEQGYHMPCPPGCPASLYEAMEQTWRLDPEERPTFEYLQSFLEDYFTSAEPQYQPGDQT
Assay [10] has as its target Ribosomal protein S6 kinase alpha-4 (Homo sapiens) (UniProt O75676). Description: Inhibition of MSK2 at 1 uM. The essentials: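 Single-point screen within a 108-kinase selectivity panel. Each kinase was tested with inhibitor at 0.1 and 1.0 micromolar, and activity was recorded as percent inhibition.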
Assay [11] is described as follows: Inhibition of MAPK2 at 0.1 uM. To be noted: values are per cent of control.
The target in assay [12] is Insulin receptor (Homo sapiens) (UniProt P06213). Description: Inhibition of IR at 0.1 uM; values are per cent of control.
For assay [13], the target named is Tyrosine-protein kinase Lck (Homo sapiens) (UniProt P06239). Briefly: Inhibition of Lck at 0.1 uM; values are per cent of control.
The target of assay [14] is T1, Ephrin type-A receptor 3 (Homo sapiens) (UniProt P29320).
T1 sequence (whole entry): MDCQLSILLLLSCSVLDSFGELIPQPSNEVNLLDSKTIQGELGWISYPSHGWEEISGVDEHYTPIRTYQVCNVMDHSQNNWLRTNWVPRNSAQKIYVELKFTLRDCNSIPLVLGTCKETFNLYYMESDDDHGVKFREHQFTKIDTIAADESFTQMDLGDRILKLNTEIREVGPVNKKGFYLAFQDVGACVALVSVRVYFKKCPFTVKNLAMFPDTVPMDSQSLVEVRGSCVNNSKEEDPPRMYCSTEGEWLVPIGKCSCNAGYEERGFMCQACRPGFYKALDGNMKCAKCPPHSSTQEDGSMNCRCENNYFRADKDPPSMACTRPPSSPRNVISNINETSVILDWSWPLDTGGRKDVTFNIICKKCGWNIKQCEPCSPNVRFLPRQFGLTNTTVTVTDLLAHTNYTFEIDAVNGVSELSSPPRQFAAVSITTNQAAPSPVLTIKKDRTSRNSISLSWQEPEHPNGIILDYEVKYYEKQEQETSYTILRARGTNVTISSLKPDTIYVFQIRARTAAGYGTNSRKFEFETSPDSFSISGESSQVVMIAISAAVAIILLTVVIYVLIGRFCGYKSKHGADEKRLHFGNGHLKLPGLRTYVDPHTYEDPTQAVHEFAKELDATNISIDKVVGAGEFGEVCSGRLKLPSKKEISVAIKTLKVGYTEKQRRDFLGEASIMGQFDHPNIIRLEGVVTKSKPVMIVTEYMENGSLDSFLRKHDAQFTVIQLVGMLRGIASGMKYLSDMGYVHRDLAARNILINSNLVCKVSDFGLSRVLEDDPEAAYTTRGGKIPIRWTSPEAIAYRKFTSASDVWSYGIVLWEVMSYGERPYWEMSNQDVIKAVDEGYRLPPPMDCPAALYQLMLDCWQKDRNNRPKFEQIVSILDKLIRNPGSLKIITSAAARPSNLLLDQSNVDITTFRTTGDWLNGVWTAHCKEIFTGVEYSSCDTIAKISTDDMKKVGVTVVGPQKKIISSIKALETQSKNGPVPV
Description: Inhibition of EphA3 at 0.1 uM; values are per cent of control.

For assay [15], the target named is Serine/threonine-protein kinase PAK 2 (Homo sapiens) (UniProt Q13177). Briefly: Inhibition of PAK2 at 1 uM; values are per cent of control.
Chain of Serine/threonine-protein kinase PAK 2 (Homo sapiens) (Q13177 whole entry): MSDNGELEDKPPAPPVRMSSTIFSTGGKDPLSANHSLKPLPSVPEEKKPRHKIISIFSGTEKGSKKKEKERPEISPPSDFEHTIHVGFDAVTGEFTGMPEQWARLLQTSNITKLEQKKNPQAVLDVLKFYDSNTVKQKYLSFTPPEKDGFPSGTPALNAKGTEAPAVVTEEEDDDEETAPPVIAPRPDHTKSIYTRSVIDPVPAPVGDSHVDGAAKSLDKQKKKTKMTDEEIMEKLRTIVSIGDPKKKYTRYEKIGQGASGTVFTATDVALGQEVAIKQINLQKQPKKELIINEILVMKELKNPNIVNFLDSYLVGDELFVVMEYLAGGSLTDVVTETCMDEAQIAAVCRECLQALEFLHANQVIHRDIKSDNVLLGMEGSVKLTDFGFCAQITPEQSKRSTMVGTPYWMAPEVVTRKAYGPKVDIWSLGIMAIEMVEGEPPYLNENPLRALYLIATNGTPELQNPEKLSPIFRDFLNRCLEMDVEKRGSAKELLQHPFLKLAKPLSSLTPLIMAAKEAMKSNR
In assay [16] the target is Serine/threonine-protein kinase PLK2 (Homo sapiens) (UniProt Q9NYY3). Briefly: Inhibition of Snk at 1 uM.
Assay [17] addresses Receptor tyrosine-protein kinase erbB-4 (Homo sapiens) (UniProt Q15303). Description: Inhibition of ErbB4 at 1 uM; values are per cent of control.
For assay [18], the target named is Protein kinase C theta type (Homo sapiens) (UniProt Q04759). Description: Inhibition of PKCtheta at 0.1 uM; values are per cent of control.
Assay [19] addresses Macrophage colony-stimulating factor 1 receptor (Homo sapiens) (UniProt P07333). Briefly: Inhibition of Fms at 1 uM; values are per cent of control.
Assay [20] concerns the target Ephrin type-A receptor 4 (Homo sapiens) (UniProt P54764). Description: Inhibition of EphA4 at 1 uM; values are per cent of control.
Assay [21] addresses Mitogen-activated protein kinase 11 (Homo sapiens) (UniProt Q15759). Briefly: Inhibition of SAPK2b at 1 uM.
Assay [22] concerns the target Serine/threonine-protein kinase PLK3 (Homo sapiens) (UniProt Q9H4B4). Briefly: Inhibition of Plk3 at 1 uM; values are per cent of control.
The target in assay [23] is MAP kinase-activated protein kinase 2 (Homo sapiens) (UniProt P49137). Description: Inhibition of MAPKAP-K2 at 0.1 uM; values are per cent of control.

Chain of Receptor tyrosine-protein kinase erbB-4 (Homo sapiens) (Q15303 whole entry): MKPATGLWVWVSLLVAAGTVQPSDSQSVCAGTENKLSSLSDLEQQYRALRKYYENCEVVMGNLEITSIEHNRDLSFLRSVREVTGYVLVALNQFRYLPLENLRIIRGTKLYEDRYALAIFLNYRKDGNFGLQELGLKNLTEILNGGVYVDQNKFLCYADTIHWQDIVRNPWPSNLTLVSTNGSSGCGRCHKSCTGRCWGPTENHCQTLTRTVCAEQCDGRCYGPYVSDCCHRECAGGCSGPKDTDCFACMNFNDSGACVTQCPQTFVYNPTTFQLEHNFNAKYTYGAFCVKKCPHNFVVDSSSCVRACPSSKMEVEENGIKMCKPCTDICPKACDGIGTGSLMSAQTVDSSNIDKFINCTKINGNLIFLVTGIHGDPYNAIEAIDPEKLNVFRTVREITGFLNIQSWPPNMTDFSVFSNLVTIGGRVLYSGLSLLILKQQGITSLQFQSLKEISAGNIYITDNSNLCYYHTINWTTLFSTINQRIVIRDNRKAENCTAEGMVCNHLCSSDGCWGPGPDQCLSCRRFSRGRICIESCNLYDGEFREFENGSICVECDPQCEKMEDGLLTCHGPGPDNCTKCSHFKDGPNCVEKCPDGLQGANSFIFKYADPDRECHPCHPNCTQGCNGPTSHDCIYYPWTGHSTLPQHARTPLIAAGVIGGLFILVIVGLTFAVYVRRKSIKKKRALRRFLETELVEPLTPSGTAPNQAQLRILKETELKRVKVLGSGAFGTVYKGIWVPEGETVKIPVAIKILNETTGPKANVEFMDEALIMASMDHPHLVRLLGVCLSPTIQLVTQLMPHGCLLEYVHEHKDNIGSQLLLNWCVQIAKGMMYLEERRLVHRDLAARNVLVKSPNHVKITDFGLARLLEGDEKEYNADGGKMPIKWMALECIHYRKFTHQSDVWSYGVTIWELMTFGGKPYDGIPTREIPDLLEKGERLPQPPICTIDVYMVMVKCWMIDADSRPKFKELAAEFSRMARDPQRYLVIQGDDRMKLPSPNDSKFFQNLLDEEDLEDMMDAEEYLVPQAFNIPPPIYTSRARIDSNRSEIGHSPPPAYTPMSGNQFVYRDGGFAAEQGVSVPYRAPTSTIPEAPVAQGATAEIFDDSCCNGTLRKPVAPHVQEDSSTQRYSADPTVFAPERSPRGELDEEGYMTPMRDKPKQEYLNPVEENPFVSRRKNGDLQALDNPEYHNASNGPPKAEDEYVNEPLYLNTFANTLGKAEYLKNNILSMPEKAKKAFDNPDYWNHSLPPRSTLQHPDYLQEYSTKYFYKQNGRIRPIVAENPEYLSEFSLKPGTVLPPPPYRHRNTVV
Chain of Mitogen-activated protein kinase 11 (Homo sapiens) (Q15759 whole entry): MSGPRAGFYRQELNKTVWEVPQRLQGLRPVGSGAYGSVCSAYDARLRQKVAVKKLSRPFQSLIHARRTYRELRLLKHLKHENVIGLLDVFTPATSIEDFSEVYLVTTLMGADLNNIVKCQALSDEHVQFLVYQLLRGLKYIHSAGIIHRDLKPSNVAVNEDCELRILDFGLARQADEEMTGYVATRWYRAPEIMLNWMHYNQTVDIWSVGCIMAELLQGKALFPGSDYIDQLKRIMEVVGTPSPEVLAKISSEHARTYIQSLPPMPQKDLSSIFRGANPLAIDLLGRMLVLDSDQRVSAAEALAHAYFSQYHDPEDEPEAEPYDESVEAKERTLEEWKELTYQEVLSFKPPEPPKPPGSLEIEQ

For the compound `Cc1ccc2cc(-c3n[nH]c4ccc(NC5CCNC5)cc34)[nH]c2c1` (stereo unspecified), the residual activity was 69% in assay [1]; 10% in [2]; 5% in [3]; 99% in [4]; 2% in [6]; 28% in assay [7]. The residual activity in assay [8] came to 2%; in [9], 0%; in [11], 108%; in assay [12], 93%; in [13] it was 27%; in assay [14] it was 89%. Further, the residual activity in assay [15] worked out at 38%; in assay [17] it was 81%; in [18], 74%; in assay [19] it was 10%; in assay [20] it was 72%; in assay [22], 100%. Moreover, the residual activity in assay [23] stood at 98%. The inhibition was found to be 0% in [5], 2% in assay [10], 76% in [16] and 91% in assay [21].
With `Cc1ccc2cc(-c3n[nH]c4ccc(NC5CCN(Cc6ccccc6)CC5)cc34)[nH]c2c1`, the residual activity in assay [1] was 95%; in assay [2], 0%; in assay [3] it was 1%; in assay [4], -8%; in [6], 0%; in assay [7] it was 45%. Besides, the residual activity in assay [8] turned out to be 16%; in assay [9] it was 2%; in assay [11], 100%; in [12] it was 93%; in [13], 61%; in assay [14] it was 81%. Further, the residual activity in assay [15] was 72%; in assay [17] it was 10%; in [18] it was 45%; in assay [19], 20%; in [20], 68%; in [22] it was 117%. Also, in [23], the residual activity was determined as 104%. Moreover, the inhibition in assay [5] stood at 4%; in assay [10], 91%; in assay [16], 87%; in assay [21] it was 86%.
